The text below walks through data of ChEMBL document CHEMBL1130275, “Novel N-substituted 3 alpha-[bis(4'-fluorophenyl)methoxy]tropane analogues: selective ligands for the dopamine transporter” (J Med Chem, 1997).

Where only a bound is given, the exact number is not on record here.

The term Ki denotes the equilibrium dissociation constant of an inhibitor or competing ligand from its target. A lower Ki goes with a stronger hold on the target. One may read the IC50 as the point on the concentration scale where inhibition reaches its midpoint. A lower IC50 goes with inhibition by little substance. What is called inhibition is the drop in the measured response relative to a control, in per cent. High values mean a strong effect, low ones a weak effect.

Test [1] concerns the target Sodium-dependent serotonin transporter (Rattus norvegicus, UniProt P31652). Briefly: (§1) Compound is evaluated for binding to Serotonin transporter using [3H]citalopram as radioligand in rat brain. The class given is tissue-based. The method, boiled down: (§2)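 Binding data supplied by an outside contract lab using published methods. SERT: [3H]citalopram, 0.7 nM final. NET: [3H]desmethylimipramine, 3.0 nM final.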

Test [2] concerns the target T1, Sodium-dependent dopamine transporter (Rattus norvegicus, UniProt P23977). Briefly: In vitro inhibition of dopamine uptake in rat tissue, was determined using [3H]DAU as radioligand. The method, boiled down: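 Rat caudate putamen slices (225 μm, cross-chopped) in oxygenated Krebs-HEPES at 37 °C. Stopped with ice-cold buffer and filtration. Accumulated label extracted with methanol/HCl and counted; filter blank subtracted. IC50 taken from the linear portion of the concentration–response curve by regression.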

Test [3] has as its target T1, Sodium-dependent dopamine transporter. Nature of the test: Displacement of [3H]WIN-35 428 from the dopamine transporter in rat caudate putamen. The test is classed as tissue-based. The method, boiled down: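 Rat caudate putamen membranes washed in Krebs-HEPES pH 7.4, 0.5% w/v final. Filtration through BSA-soaked GF/B. Compounds run at 0.01 nM–100 μM, three experiments in triplicate. Ki derived by LIGAND nonlinear fitting of two-site binding.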

In test [4] the target is T2, Muscarinic acetylcholine receptor M1 (Rattus norvegicus, UniProt P08482).
T2 sequence (P08482 whole entry): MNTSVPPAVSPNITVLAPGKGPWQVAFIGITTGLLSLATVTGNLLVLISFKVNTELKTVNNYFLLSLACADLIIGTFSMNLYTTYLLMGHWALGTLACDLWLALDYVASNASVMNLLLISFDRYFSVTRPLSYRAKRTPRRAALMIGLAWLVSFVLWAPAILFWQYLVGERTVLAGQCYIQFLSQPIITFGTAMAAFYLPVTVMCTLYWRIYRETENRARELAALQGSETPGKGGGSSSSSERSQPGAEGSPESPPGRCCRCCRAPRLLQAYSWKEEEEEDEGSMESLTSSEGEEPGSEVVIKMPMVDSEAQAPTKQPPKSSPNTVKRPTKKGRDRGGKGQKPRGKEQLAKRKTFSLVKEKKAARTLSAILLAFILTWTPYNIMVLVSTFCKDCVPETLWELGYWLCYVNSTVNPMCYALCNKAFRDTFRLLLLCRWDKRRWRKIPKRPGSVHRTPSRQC
Briefly: Binding affinity against Muscarinic acetylcholine receptor M1 sites of rat. The method, boiled down:
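Whole rat brain minus cerebellum, membranes made by two-step centrifugation and resuspended in 10 mM Tris pH 7.4. Assay buffer is 10 mM Tris-HCl with 5 mM MgCl2. Membrane is preincubated 5 min with the compound, then [3H]pirenzepine 3 nM final is added for 1 h at 37 °C. Filtration through PEI-soaked GF/B. Compounds run at 0.01 nM–100 μM, ≥3 independent experiments in triplicate.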

Test [5] has as its target T3, Sodium-dependent noradrenaline transporter (Homo sapiens, UniProt P23975). Briefly: (§3) Compound was evaluated for binding to Norepinephrine Transporter (NET) using [3H]desmethylimipramine as radioligand. Summed up: as §2
Test [6] concerns the target Sodium-dependent serotonin transporter (Rattus norvegicus) (UniProt P31652). The description is as §1. The test is classed as tissue-based. The following applies: concentration not given here. The method, boiled down: as §2
For test [7], the target named is T3, Sodium-dependent noradrenaline transporter. Described as §3. The following applies: concentration not given here. Summed up: as §2
Test [8] shares this target. Nature of the test: Compound was evaluated for binding to Norepinephrine Transporter (NET). The method, boiled down:
as §2

Test [9] concerns the target Sodium-dependent dopamine transporter (Rattus norvegicus) (UniProt P23977). Briefly: Inhibition of binding of [3H]WIN-35 428 to dopamine transporter (in rat caudate putamen) by 10 uM of compound. The test is classed as tissue-based.

T3 sequence (P23975 whole entry): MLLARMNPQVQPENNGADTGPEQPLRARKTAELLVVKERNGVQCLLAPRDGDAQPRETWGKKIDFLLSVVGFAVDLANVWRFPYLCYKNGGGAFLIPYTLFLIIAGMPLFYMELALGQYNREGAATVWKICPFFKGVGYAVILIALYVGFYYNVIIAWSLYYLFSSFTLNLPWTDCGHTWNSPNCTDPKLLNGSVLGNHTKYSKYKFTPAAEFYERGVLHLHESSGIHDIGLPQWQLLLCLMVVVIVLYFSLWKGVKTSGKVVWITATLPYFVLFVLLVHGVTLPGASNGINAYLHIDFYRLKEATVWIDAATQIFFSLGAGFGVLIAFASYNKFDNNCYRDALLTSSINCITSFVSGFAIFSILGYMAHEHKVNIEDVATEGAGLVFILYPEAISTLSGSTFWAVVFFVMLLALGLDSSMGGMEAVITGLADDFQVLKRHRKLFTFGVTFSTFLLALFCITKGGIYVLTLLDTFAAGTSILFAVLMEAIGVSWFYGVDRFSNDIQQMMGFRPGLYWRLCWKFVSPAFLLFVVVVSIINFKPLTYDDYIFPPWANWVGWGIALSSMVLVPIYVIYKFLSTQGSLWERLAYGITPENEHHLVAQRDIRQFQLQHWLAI
Sodium-dependent serotonin transporter (Rattus norvegicus), sequence (P31652 whole entry): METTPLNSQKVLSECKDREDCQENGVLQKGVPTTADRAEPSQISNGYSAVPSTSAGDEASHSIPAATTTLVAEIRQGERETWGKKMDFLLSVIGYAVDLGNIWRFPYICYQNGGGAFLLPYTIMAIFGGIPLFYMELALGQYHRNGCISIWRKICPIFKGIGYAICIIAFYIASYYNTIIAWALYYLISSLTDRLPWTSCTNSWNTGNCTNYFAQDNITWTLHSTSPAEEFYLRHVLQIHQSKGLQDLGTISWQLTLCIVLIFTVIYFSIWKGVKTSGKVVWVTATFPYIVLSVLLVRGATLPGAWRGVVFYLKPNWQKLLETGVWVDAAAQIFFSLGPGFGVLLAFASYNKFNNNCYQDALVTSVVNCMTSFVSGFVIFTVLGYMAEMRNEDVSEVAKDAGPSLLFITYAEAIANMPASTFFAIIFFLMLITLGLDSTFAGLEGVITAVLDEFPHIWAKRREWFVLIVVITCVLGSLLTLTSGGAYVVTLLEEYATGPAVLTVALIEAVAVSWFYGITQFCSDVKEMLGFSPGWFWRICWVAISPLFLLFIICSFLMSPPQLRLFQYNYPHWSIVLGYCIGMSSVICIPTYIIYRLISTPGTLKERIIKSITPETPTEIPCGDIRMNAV
Sodium-dependent serotonin transporter, sequence (P31652 whole entry): as above
T1 sequence (P23977 whole entry): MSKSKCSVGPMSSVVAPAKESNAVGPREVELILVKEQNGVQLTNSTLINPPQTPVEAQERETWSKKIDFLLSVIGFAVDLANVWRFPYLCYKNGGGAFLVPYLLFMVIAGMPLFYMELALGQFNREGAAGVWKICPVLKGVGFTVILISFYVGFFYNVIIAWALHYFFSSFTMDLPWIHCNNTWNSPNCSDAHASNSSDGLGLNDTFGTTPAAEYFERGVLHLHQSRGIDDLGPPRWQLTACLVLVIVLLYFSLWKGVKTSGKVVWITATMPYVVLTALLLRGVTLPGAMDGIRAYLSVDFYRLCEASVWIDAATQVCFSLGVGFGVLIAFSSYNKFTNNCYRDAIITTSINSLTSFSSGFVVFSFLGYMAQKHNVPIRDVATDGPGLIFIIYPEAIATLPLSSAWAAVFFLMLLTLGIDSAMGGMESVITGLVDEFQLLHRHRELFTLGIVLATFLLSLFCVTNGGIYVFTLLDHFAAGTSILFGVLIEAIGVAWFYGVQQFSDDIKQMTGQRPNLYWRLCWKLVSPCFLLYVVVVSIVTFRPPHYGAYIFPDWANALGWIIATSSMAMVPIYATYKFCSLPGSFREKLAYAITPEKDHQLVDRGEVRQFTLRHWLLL
Sodium-dependent dopamine transporter (Rattus norvegicus), sequence (P23977 whole entry): as above

Take `Fc1ccc(C(OC2CC3CCC(C2)N3CC2CC2)c2ccc(F)cc2)cc1` (configuration not stated): the inhibition constant (Ki) in test [1] came out at 1.19 µM; in test [3], 0.0324 µM; in [4], 0.136 µM; in [5], 4.79 µM. This molecule also gave an IC50 in test [2] of 0.18 µM.
Take `Fc1ccc(C(OC2CC3CCC(C2)N3Cc2ccccc2)c2ccc(F)cc2)cc1` (configuration not stated): the IC50 in test [2] amounted to 0.29 µM. For the same molecule, the inhibitory constant (Ki) in test [3] stood at 0.0822 µM; in [4], 0.773 µM; in test [5], 2.08 µM. Besides, in [6], the inhibition came to 74%.
Regarding `C[N+]1(C)[C@@H]2CC[C@H]1C[C@@H](OC(c1ccc(F)cc1)c1ccc(F)cc1)C2`, the inhibition was determined as 38% in test [7] and 79% in test [6]. For the same molecule, the IC50 in test [2] worked out at 0.13 µM. For the same molecule, the values for the Ki in test [3] and in test [4] were 0.108 µM and 0.0291 µM, respectively.
Turning to `C=CCN1C2CCC1CC(OC(c1ccc(F)cc1)c1ccc(F)cc1)C2` (configuration not stated), the Ki came to 1.45 µM in [1], 0.0299 µM in [3], 0.126 µM in test [4] and 5.92 µM in [5]. This molecule returned an IC50 in [2] of 0.014 µM.
With `Fc1ccc(C(OC2CC3CCC(C2)N3)c2ccc(F)cc2)cc1` (configuration not stated), the Ki in [1] is 2.1 µM; in test [3], 0.0112 µM; in test [8], over 8 µM; in test [4], 0.156 µM. In [2], this molecule registered an IC50 of 0.0097 µM.
As for `Fc1ccc(C(OCCN2C3CCC2CC(OC(c2ccc(F)cc2)c2ccc(F)cc2)C3)c2ccc(F)cc2)cc1` (configuration not stated), affinity in test [3] was put at a Ki of 0.634 µM.
The same measure, in the same setting: to `Fc1ccc(CCCN2C3CCC2CC(OC(c2ccc(F)cc2)c2ccc(F)cc2)C3)cc1` (configuration not stated) belongs 0.0607 µM.
As to `O=CN1C2CCC1CC(OC(c1ccc(F)cc1)c1ccc(F)cc1)C2` (configuration not stated), the values for the inhibition in test [7] and in test [6] were 29.4% and 1.6%, respectively. The molecule further gave an IC50 in [2] of 5.4 µM. Further, the Ki in test [3] came out at 2.02 µM; in test [4], 12.3 µM.
Turning to `CCCCN1C2CCC1CC(OC(c1ccc(F)cc1)c1ccc(F)cc1)C2` (configuration not stated), the Ki in test [1] was 1.73 µM; in test [3], 0.0246 µM; in test [4], 0.251 µM; in test [5] it was 1.33 µM. In test [2], this molecule registered a half-inhibitory concentration (IC50) of 0.37 µM.
Consider `CN1C2CCC1CC(OC(c1ccc(F)cc1)c1ccc(F)cc1)C2` (configuration not stated) [DIFLUOROBENZTROPINE], for which the Ki was 2.44 µM in test [1] and over 8.5 µM in test [5].
On to `Cc1ccc(S(=O)(=O)N2C3CCC2CC(OC(c2ccc(F)cc2)c2ccc(F)cc2)C3)cc1` (configuration not stated), for which the inhibition in [9] was determined as 0%.
With `O=[N+]([O-])c1ccc(CCCCN2[C@@H]3CC[C@H]2C[C@@H](OC(c2ccc(F)cc2)c2ccc(F)cc2)C3)cc1`, the IC50 in test [2] was 0.65 µM. The same molecule registered an inhibitory constant (Ki) in test [3] of 0.0202 µM.
Regarding `Fc1ccc(C(OC2CC3CCC(C2)N3CCCc2ccccc2)c2ccc(F)cc2)cc1` (configuration not stated), the Ki in test [1] is 0.375 µM; in test [3], 0.0419 µM; in [4], 0.136 µM; in test [5], 3.52 µM. In addition, the IC50 in [2] turned out to be 0.23 µM.
For `CS(=O)(=O)N1C2CCC1CC(OC(c1ccc(F)cc1)c1ccc(F)cc1)C2` (configuration not stated), the inhibition in test [9] is 18%.
For the molecule `Fc1ccc(CN2C3CCC2CC(OC(c2ccc(F)cc2)c2ccc(F)cc2)C3)cc1` (configuration not stated), the inhibition in [7] was 60%. Further, in test [2], the concentration for half-maximal inhibition (IC50) was determined as 0.2 µM. Besides, the Ki in test [3] is 0.0956 µM; in [4], 0.611 µM.
As for `CC(=O)N1C2CCC1CC(OC(c1ccc(F)cc1)c1ccc(F)cc1)C2` (configuration not stated), the values for the inhibition in test [7] and in [6] were 8.5% and 1.3%, respectively. Further, in [2], the IC50 was 4.6 µM. Also, the affinity in [3] corresponds to a Ki of 2.34 µM.
`O=[N+]([O-])c1ccc(-c2ccc(COCCN3C4CCC3CC(OC(c3ccc(F)cc3)c3ccc(F)cc3)C4)cc2)cc1` (configuration not stated) registered a Ki in test [3] of 0.057 µM.
